What is called IC50 is the midpoint of a concentration-inhibition curve. By inhibition is commonly meant the percentage by which the read-out fell short of the control.

Results on 14 molecules are retold here after PMC4128789 (Drug Design, Development and Therapy, 2014).

Where two headings read alike, the source gives them in different places.

What all share (format): cell-based
The subject of test [1] is SMMC-7721 (human liver carcinoma) cells. The experiment in a line: MTT in vitro cytotoxicity assay, SMMC-7721. The note with it: read-out: IC50 (μM) SMMC-7721. In a few lines:
(§1)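 Cells grown in DMEM with 10% FBS, penicillin/streptomycin, 37°C, 5% CO2. Seeded at 10,000 (MCF-7), 5,000 (SW-1990) or 6,000 (SMMC-7721) per well for 24 h. Test compound in DMSO, diluted in medium (0.1% DMSO), given at 1.95–250 μM final for 48 h. MTT (5 mg/mL, 10% v/v) added for 4 h; formazan dissolved in DMSO; A570 read, 630 nm background. % inhibition calculated versus 0.1% DMSO control; IC50 from viability–dose plot; at least triplicate, mean ± SD.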

Test [2] has as its system SW-1990 (human pancreatic carcinoma) cells. The experiment in a line: MTT in vitro cytotoxicity assay, SW-1990. The note with it: for IC50: read-out: IC50 (μM) SW-1990. In short, it runs like this:
as §1

Test [3] concerns MCF-7 (human breast adenocarcinoma) cells. The experiment in a line: MTT in vitro cytotoxicity assay, MCF-7. As to conditions: read-out: IC50 (μM) MCF-7. In short, it runs like this:
as §1

Test [4] has as its system Human umbilical vein endothelial cell (HUVEC). The experiment in a line: MTT in vitro cytotoxicity assay, HUVEC. As to conditions: for selectivity toward the normal cell line HUVEC compared with berberine: cancer cell lines versus HUVEC. In a few lines:
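HUVEC used at passages 1–7, grown in endothelial basal medium with 3% FBS growth supplement. Seeded at 5,000 cells/well and held 24 h at 37°C, 5% CO2. Test compound in DMSO, diluted in medium (0.1% DMSO final), given at 1.95–250 μM for 48 h. MTT added for 4 h, formazan dissolved in DMSO, absorbance read at 570 nm less 630 nm. IC50 from viability versus dose; at least triplicate, mean ± SD.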

The mark [5] stands for this setting: MTT assay after 48 hours of drug exposure, mean ± SD.

As for “9-O-[1-(2-fluorobenzyl)-4-ethyl-1H-1, 2, 3-triazole] berberine chloride [Compound 5]”, the IC50 turned out to be 44.5 ± 4.88 µM in test [1] (setting [5]), 64 ± 8.46 µM in test [2] (setting [5]) and 75 ± 9.35 µM in test [3] (setting [5]).

Consider “9-O-[1-(2-methylbenzyl)-4-ethyl-1H-1, 2, 3-triazole] berberine chloride [Compound 14]”, for which the IC50 worked out at 19.9 ± 2.33 µM in test [1] (setting [5]), 23.7 ± 3.47 µM in test [2] (setting [5]) and 40.8 ± 5.92 µM in test [3] (setting [5]). Further, the “selectivity toward the normal cell line HUVEC compared with berberine” value in test [4] was “much better selectivity than berberine”.

For the molecule “9-O-[1-(3-fluorobenzyl)-4-ethyl-1H-1, 2, 3-triazole] berberine chloride [Compound 6]”, the IC50 in test [1] (setting [5]) stood at 51.5 ± 6.03 µM; in test [2] (setting [5]), 62.6 ± 7.85 µM; in test [3] (setting [5]), 69.9 ± 8.73 µM.

As for “9-O-[1-(4-fluorobenzyl)-4-ethyl-1H-1, 2, 3-triazole] berberine chloride [Compound 7]”, the IC50 in test [1] (setting [5]) is 54.6 ± 5.98 µM; in test [2] (setting [5]) it was 53.6 ± 6.33 µM; in test [3] (setting [5]), 73.5 ± 10.2 µM.

Turning to `COc1ccc2cc3[n+](cc2c1OC)CCc1cc2c(cc1-3)OCO2` [BBR, berberine, reference compound], the half-maximal inhibitory concentration (IC50) in test [1] (Homo sapiens, SMMC-7721, 48 h) was determined as 68.1 ± 7.76 µM; in test [2] (Homo sapiens, SW1990, 48 h) it was 27.6 ± 3.04 µM; in test [3] (Homo sapiens, MCF7, 48 h), 122 ± 11.3 µM; in test [4] (Homo sapiens, HUVEC, 48 h, read-out: IC50 (μM) HUVEC) it was 18.3 ± 2.31 µM. For the same molecule, the inhibition at 62.5 µM in test [2] (Homo sapiens, SW1990, read-out: inhibition against SW-1990 cell growth) is greater than 50%.

For `COc1ccc2cc3[n+](cc2c1OCCc1cn(Cc2ccc(Br)cc2)nn1)CCc1cc2c(cc1-3)OCO2` [Compound 13, 9-O-[1-(4-bromobenzyl)-4-ethyl-1H-1,2,3-triazole] berberine chloride], the values for the IC50 in test [1] (setting [5]), in test [2] (setting [5]) and in test [3] (setting [5]) were 20 ± 2.37 µM, 30.4 ± 4.89 µM and 47.1 ± 6.93 µM, respectively.

With `COc1ccc2cc3[n+](cc2c1OCCc1cn(Cc2ccc(C)cc2)nn1)CCc1cc2c(cc1-3)OCO2.[Cl-]` [Compound 15, 9-O-[1-(4-methylbenzyl)-4-ethyl-1H-1,2,3-triazole] berberine chloride], the IC50 in test [1] (setting [5]) turned out to be 39.4 ± 4.98 µM; in test [2] (setting [5]), 32 ± 4.23 µM; in test [3] (setting [5]) it was 37.8 ± 4.66 µM. In addition, the “selectivity toward the normal cell line HUVEC compared with berberine” value in test [4] is reported as “much better selectivity than berberine”.

In the case of `COc1ccc2cc3[n+](cc2c1OCCc1cn(Cc2cccc(C(F)(F)F)c2)nn1)CCc1cc2c(cc1-3)OCO2` [Compound 20, 9-O-[1-(3-(trifluoromethyl)benzyl-4-ethyl-1H-1,2,3-triazole]berberine chloride], the values for the IC50 in test [1] (setting [5]), in test [2] (setting [5]) and in test [3] (setting [5]) were 32.2 ± 5.2 µM, 39.3 ± 3.76 µM and 86.2 ± 10.5 µM, respectively.

Take `COc1ccc2cc3[n+](cc2c1OCCc1cn(Cc2ccc(C(F)(F)F)cc2)nn1)CCc1cc2c(cc1-3)OCO2` [Compound 21, 9-O-[1-(4-(trifluoromethyl)benzyl-4-ethyl-1H-1,2,3-triazole]berberine chloride]: the IC50 amounted to 23.3 ± 2.63 µM in test [1] (setting [5]), 36.8 ± 3.45 µM in test [2] (setting [5]) and 68.1 ± 7.56 µM in test [3] (setting [5]).

As for `COC(=O)c1ccc(Cn2cc(CCOc3c(OC)ccc4cc5[n+](cc34)CCc3cc4c(cc3-5)OCO4)nn2)cc1` [Compound 25, 9-O-[1-(4-methyl formatebenzyl)-4-ethyl-1H-1,2,3-triazole] berberine chloride], the IC50 in test [1] (setting [5]) is 53.5 ± 5.84 µM; in test [2] (setting [5]) it was 165 ± 18.9 µM; in test [3] (setting [5]), 249 ± 20.1 µM.

Regarding `COc1ccc2cc3[n+](cc2c1OCCc1cn(Cc2ccc(F)cc2F)nn1)CCc1cc2c(cc1-3)OCO2` [Compound 27, 9-O-[1-(2,4-difluorobenzyl)-4-ethyl-1H-1,2,3-triazole] berberine chloride], the IC50 in test [1] (setting [5]) was 35.9 ± 4.76 µM; in test [2] (setting [5]), 69 ± 9.33 µM; in test [3] (setting [5]) it was 70.7 ± 6.45 µM.

For `COc1ccc2cc3[n+](cc2c1OCCc1cn(Cc2ccc(F)c(F)c2)nn1)CCc1cc2c(cc1-3)OCO2` [Compound 29, 9-O-[1-(3,4-difluorobenzyl)-4-ethyl-1H-1,2,3-triazole] berberine chloride], the IC50 stood at 43.8 ± 5.32 µM in test [1] (setting [5]), 38.5 ± 4.65 µM in test [2] (setting [5]) and 81.2 ± 10.4 µM in test [3] (setting [5]).

For `COc1ccc2cc3[n+](cc2c1OCCc1cn(Cc2cc(Cl)ccc2Cl)nn1)CCc1cc2c(cc1-3)OCO2` [Compound 33, 9-O-[1-(2,5-dichlorobenzyl)-4-ethyl-1H-1,2,3-triazole] berberine chloride], the IC50 in test [1] (setting [5]) came out at 24.2 ± 3.48 µM; in test [2] (setting [5]), 38.6 ± 4.57 µM; in test [3] (setting [5]), 65.5 ± 7.22 µM.

Regarding `COc1ccc2cc3[n+](cc2c1OCCc1cn(Cc2ccc(Cl)c(Cl)c2)nn1)CCc1cc2c(cc1-3)OCO2.[Cl-]` [Compound 35, 9-O-[1-(3,4-dichlorobenzyl)-4-ethyl-1H-1,2,3-triazole] berberine chloride], the IC50 was found to be 16.1 ± 2.92 µM in test [1] (setting [5]), 20.4 ± 2.35 µM in test [2] (setting [5]) and 30.8 ± 4.32 µM in test [3] (setting [5]). In addition, the “IC50 against HUVECs relative to compound 32” value in test [4] (ratio to compound 32 IC50) is on record as “four times lower than that of 32”.
